Assay outcomes deposited in PubChem by several laboratories.
NPY1 pot ag = NPY-Y1 receptor potentiators or agonists, primary screen, cell-based. Neuropeptide Y receptor type 1 (Homo sapiens), P25929. NPY-Y1 expressing cells, potentiator/agonist activation. activation, % at 3.6 µM. 220,000 tested, 0.37% active; in the data active = activation above about 33%, passing the limit was not always enough;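 note: cells stimulated with NPY at EC10 then isoproterenol at EC100; 0% = low agonist plus stimulus and 100% = saturating agonist plus stimulus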
Target sequence (P25929 whole entry, looked up): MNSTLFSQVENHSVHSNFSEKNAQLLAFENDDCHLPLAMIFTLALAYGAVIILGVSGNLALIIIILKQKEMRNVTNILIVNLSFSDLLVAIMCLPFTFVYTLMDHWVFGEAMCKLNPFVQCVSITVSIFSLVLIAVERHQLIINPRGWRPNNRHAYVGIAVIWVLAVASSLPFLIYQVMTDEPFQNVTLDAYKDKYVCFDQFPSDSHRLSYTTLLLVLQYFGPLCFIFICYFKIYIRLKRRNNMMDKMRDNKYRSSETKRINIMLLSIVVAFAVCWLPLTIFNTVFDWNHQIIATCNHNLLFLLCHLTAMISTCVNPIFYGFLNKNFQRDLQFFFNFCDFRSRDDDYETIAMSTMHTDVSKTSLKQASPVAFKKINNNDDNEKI
Mdm2 ligase inh = MDM2-luciferase reporter signal enhancers, primary screen, MDM2 E3 ligase inhibitor project, cell-based, luminescence, 1536-well; AID 1230, 2008; E3 ubiquitin-protein ligase Mdm2 (Homo sapiens), Q00987; signal enhancement, % at 5 µM; cell-based MDM2 ubiquitination luciferase reporter, 2 h; 0 = plate control, 100 = twice control, blank-subtracted; 210,000 tested, 0.11% active;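 active = signal enhancement of 30% or more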;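 note: luminescence tracks abundance of the self-degrading MDM2-luciferase fusion protein; higher signal means inhibition of MDM2 E3 ligase activity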
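Material: stable MDM2–luciferase fusion reporter cells / Quantity: 2000 cells/well / Dosing: single 5 µM compound dose, 0.2% final DMSO / Buffer or medium: DMEM / Schedule: 4 h cell settling then 2 h compound exposure, 37 °C / Detection: luminescence with SteadyLite reagent, 15 min at room temperature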
NPY-Y1 antag = NPY-Y1 receptor antagonists, primary screen, cell-based | Neuropeptide Y receptor type 1 (Homo sapiens), P25929 | HEK293-CNG Y1 cells, membrane potential fluorescence; NPY at EC95, then isoproterenol | inhibition, % at 3.6 µM | 200,000 tested, 1% active;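 active = inhibition above the campaign mean inhibition of all tested compounds plus 3 SD, cut at about 20% in these data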;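 note: 0% = DMSO wells given NPY plus isoproterenol and 100% = isoproterenol alone without NPY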
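Benchmarks – high control isoproterenol alone, low control NPY with isoproterenol · Material – HEK293 Y1/CNG channel cell line · Times – dye 3 h, compound 60 min room temperature, stimulation 45 min · Probe or stimulus – NPY (25 nM), isoproterenol (1 µM), Ro 20-1724 (25 µM) · Evaluation – % inhibition of NPY effect · Signal – fluorescence, membrane potential probe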
NPY-Y2 antag = NPY-Y2 receptor antagonists, primary screen, cell-based | 140,000 tested, 0.99% active | Neuropeptide Y receptor type 2 (Homo sapiens), P49146 | NPY-Y2 expressing cells, antagonist mode | inhibition, % at 2.7 µM; in the data active = inhibition above about 17%;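 note: 0% = vehicle with agonist challenge and 100% = reference antagonist with challenge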
NPY-Y2 PAM-ag = NPY-Y2 potentiators or agonists, primary screen, cell-based; cells expressing NPY-Y2, potentiator/agonist read-out; 220,000 tested, 0.45% active; activation, % at 3.6 µM; Neuropeptide Y receptor type 2 (Homo sapiens), P49146; in the data active = activation above about 27%;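 note: cells stimulated with NPY near EC25 plus isoproterenol at EC100; 0% = vehicle plus submaximal agonist and 100% = vehicle plus saturating agonist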
Measles CPE = compounds protecting cells from measles virus cytopathic effect, primary screen, measles RdRp inhibitor project, single point, MLSMR library, absorbance. Measles virus-infected cells, CPE protection. protection (pct of control), % at 4 µM. 140,000 tested, 1.5% active; in the data active = protection mostly above about 24%, no sharp cut-off; inactive = mostly below about 26%
* = called active by the depositor; x = no result shown. An excerpt weighted towards active compounds, which were near 2.8% of everything screened.

SMILES	NPY1 pot ag	Mdm2 ligase inh	NPY-Y1 antag	NPY-Y2 antag	NPY-Y2 PAM-ag	Measles CPE
CCCCn1c(C)nc2c(=O)n(C)c(=O)[nH]c21	-12	8	-2	0	2	29*
Cc1cc(OCC(O)CN2CCN(C)CC2)ccc1C(C)C (stereo unspecified)	-20	-31	5	0	2	9
O=Nc1ccc(NOC(=O)c2ccccc2Br)cc1	2	-12	-5	4	3	28*
CC(=O)Nc1ccc([N+](=O)[O-])cn1	14	-15	1	-1	-2	5
Cc1cc(C(=O)NP(=O)(N2CCOCC2)N2CCOCC2)c(C)n1-c1ccc(Br)cc1	-35	-10	6	1	1	46*
CCCCCCc1ccc(-c2ncc(N)cn2)cc1	32	-7	0	-2	12	8
COc1ccc(-n2c(C)cc(SC)c(C(C)=O)c2=S)cc1	9	x	6	0	3	98*
Cn1c(=O)c2c(ncn2CCCNC2=CC(C)(C)CC(=O)C2)n(C)c1=O	-13	-10	-2	3	-5	17*
O=C1C2C3C=CC(C3)C2C(=O)N1Cc1ccc(CN2C(=O)C3C4C=CC(C4)C3C2=O)cc1 (stereo unspecified)	-13	-10	0	2	-9	38*
CC1Cc2ccccc2N1C(=O)CSc1nnc(Cn2nnc3ccccc32)n1C (stereo unspecified)	25	-10	8	2	-5	36*
Cc1cccc(C)c1NC(=O)CCN1C(=O)C2C3CCC(C3)C2C1=O (stereo unspecified)	-5	-5	1	0	-3	21*
C=CCc1ccccc1OCC(O)CN1CCN(CCN2C(=O)c3cccc4cccc(c34)C2=O)CC1 (stereo unspecified)	54*	-4	-6	3	45*	2
S=C(NCc1ccco1)N1CCC(c2nc3ccccc3o2)CC1	-10	-20	-2	x	-6	x
COc1cccc(-c2nc(CS(=O)(=O)CC(=O)NCCCOC(C)C)c(C)o2)c1	-13	2	-5	1	5	41*
O=C(Nc1ccccc1)C1C2CCC3C(CCC21)C3(Cl)Cl (stereo unspecified)	-1	-14	21*	14	-17	16
CC(C)(C)NC[C@H](O)COc1nsnc1N1CCOCC1	118*	x	-11	1	104*	21
CCn1c(/N=C/c2ccccc2NS(=O)(=O)c2ccc(C)cc2)nc2ccccc21	17	0	-12	-1	17	66*
COC(=O)[C@@H](NC(=O)O[C@@H]1C(=O)c2cc(Br)ccc2O[C@H]1c1cccc(OC)c1)C(C)C	-42	x	11	4	-4	9
CC(=O)NCCOc1cccc(OCCNC(C)=O)c1	16	-9	0	1	11	7
O=C(Nc1ccc(Cl)c(Cl)c1)N1CCC(N2CCCCC2)CC1	-5	-19	-1	2	-4	61*
COc1ccc(CN2CCC(CO)(Cc3ccccc3)CC2)cc1Cn1cccn1	-17	-9	21*	x	-25	x
CCN(CC)C(=O)N1CCn2c(nc3ccccc32)C1	-5	-8	10	1	6	20
O=C(Nc1nc(-c2ccccc2)ns1)c1ccncc1	-2	1	x	x	14	x
CCOC(=O)N1CCC(NC(=O)c2cccc3c2C(=O)N(Cc2cccnc2)C3)CC1	8	-18	4	3	10	2
O=C(NN=C1C2CC3CC1CC(Cl)(C3)C2)c1ccccn1	-30	-12	4	x	-9	x
SMILES	NPY1 pot ag	Mdm2 ligase inh	NPY-Y1 antag	NPY-Y2 antag	NPY-Y2 PAM-ag	Measles CPE
Cc1cc2c(c(=O)o1)C(C13C=CC(CC1)C3)C(C#N)=C(N)O2 (stereo unspecified)	-20	8	-3	3	-13	31*
O=C(CC1Sc2ccccc2NC1=O)NCc1ccccc1 (stereo unspecified)	5	-9	x	x	-4	x
CC(C)CC(=O)/C=C/n1c(=S)oc2ccccc21	5	58*	4	3	7	0
FC(F)(F)c1nc(N2CCCC2)ncc1-c1nnnn1-c1ccccc1	15	-22	1	3	21	62*
CN1CCN(NC(=O)c2ccc(Cl)s2)CC1	22	-18	4	x	4	x
Cc1ccc(-c2cc(C(F)F)n3ncc(C(=O)N4CCN5CCCC5C4)c3n2)cc1 (stereo unspecified)	-76	9	21*	19*	-39	21
Cc1ccc(S(=O)(=O)NCCc2nnc3ccc(SCC(=O)Nc4nc5ccccc5s4)nn23)cc1	-1	-18	1	1	-1	30*
COc1cccc(/C=N/NC(=O)c2[nH]c(C)c(C(=O)N/N=C/c3cccc(OC)c3)c2C)c1	-3	36*	-7	1	0	14
C/C(=N\NC(=O)CSCc1ccc([N+](=O)[O-])cc1)c1cccc(Br)c1	-25	-7	15	3	-19	35*
Cc1ccc(-c2cc(C(F)F)n3ncc(C(=O)NN4CCCCC4)c3n2)cc1	2	-9	4	x	-12	x
Cn1c(=S)oc2ccccc21	6	4	x	x	11	x
COc1cccc(C(=O)c2c[nH]c(C(=O)NCc3cccnc3)c2)c1	20	-11	-1	x	14	x
O=C(Oc1ccc(Br)cc1C(=S)N1CCCC1)c1ccccc1Cl	-25	-3	5	10	-7	9
COc1ccc(CC2(CO)CCN(Cc3cccc(OC)c3OC)CC2)cc1	-10	-1	7	x	-12	x
CC(C)C(c1nnnn1Cc1ccco1)N1CCN(C2CCCC2)CC1 (stereo unspecified)	1	-5	6	8	2	7
CCOC(=O)C1Cc2ccccc2CN1 (stereo unspecified)	11	-9	-6	-3	23	2
Cn1c(=O)c2ncn(CC(=O)Nc3cccc(-c4nc5ccccc5s4)c3)c2n(C)c1=O	17	-1	2	2	-6	4
O=C(Nc1ccc(Cl)cc1)Nc1ccccc1C(=O)NCc1ccco1	0	-21	0	0	-1	38*
COCCNC(=S)NNc1ccccc1[N+](=O)[O-]	19	-22	0	x	22	x
CCOC(=O)c1c(C)n(C)c2ccc(O)c(CN3CCC(C)CC3)c12	-38	-10	17	16	-12	2
CC1(C)CC(=O)c2cnc(NCC3CCCO3)nc2C1 (stereo unspecified)	7	6	0	-1	-15	30*
CCC(=O)Nc1nc2ccc(S(C)(=O)=O)cc2s1	12	-21	2	2	3	52*
O=C(Nc1ccc(OC(F)F)c(Cl)c1)Nc1ccc2c(c1)OCO2	-4	-30	2	-1	6	41*
